High-throughput results: PubChem BioAssay, Broad Institute
Pf Dd2 inh: P. falciparum Dd2 growth inhibitors, primary screen, SYBR Green fluorescence, single dose replicates; 72 h; active compounds read low; activity change, % at 10 µM; actives 2.3% (n = 94,000); AID 1159554, 2015; in the data active = activity change below about -80%; inconclusive = no clear call, values can overlap the other calls
IDH1 R132H inh: inhibitors of IDH1 R132H reductase, primary screen, biochemical, plate reader, single point; Isocitrate dehydrogenase [NADP] cytoplasmic (Homo sapiens), O75874; inhibition, % at 10 µM; AID 624101, 2012; diaphorase/resazurin fluorescence, 60 min; actives 0.18% (n = 70,000); in the data active = inhibition above about 34%; inconclusive = no clear call, values can overlap the other calls; inactive = below about 11%
Target sequence (O75874 whole entry R132H): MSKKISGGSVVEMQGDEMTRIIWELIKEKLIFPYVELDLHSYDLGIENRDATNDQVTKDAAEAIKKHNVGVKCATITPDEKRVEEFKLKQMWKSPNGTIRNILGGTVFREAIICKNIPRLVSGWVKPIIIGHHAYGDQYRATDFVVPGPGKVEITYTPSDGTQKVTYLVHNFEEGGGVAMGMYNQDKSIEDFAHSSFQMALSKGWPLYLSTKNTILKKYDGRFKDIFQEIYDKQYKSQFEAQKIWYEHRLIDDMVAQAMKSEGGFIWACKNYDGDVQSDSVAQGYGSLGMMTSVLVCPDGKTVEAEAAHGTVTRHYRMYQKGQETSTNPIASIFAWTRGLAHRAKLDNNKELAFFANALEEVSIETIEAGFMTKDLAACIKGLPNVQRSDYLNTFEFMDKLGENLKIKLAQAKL
T cruzi growth-1: T. cruzi intracellular proliferation inhibitors, primary screen, cell-based, beta-gal Tulahuen parasites, NIH3T3 host, luminescence; inhibition, % at 8.34 µM; T. cruzi beta-gal in NIH3T3, GalScreen luminescence, 90 h; actives 5.9% (n = 77,000);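 active = mean inhibition above about 93%, with at least 55% of replicates each passing it, limit read from the data, passing the limit was not always enough; inconclusive = only one of those two conditions holds; inactive = neither condition holds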
GASC1 inh: inhibitors of GASC-1 (KDM4C) histone demethylase, primary screen, biochemical, single concentration HTS; actives 0.15% (n = 96,000); Lysine-specific demethylase 4C (Homo sapiens), Q9H3R0; AID 720574, 2013; inhibition, % at 12.5 µM; GST-KDM4C 2-372, H3K9me3 peptide, LANCE TR-FRET;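 active = mean replicate inhibition above about 25%, with at least 55% of replicates also reaching it, limit read from the data, passing the limit was not always enough; inconclusive = only one of those two conditions met; inactive = neither condition met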
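Test system: N-terminal GST-fused human GASC-1 (KDM4C) fragment, residues 2-372; quantity: GASC-1 enzyme at 10 nM final in reaction; dosing: single dose; schedule: 30 min demethylation and 1 h detection at room temperature; signal: LANCE TR-FRET, excitation 340 nm, emissions 618 and 671 nm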
T cruzi growth-2: T. cruzi intracellular proliferation inhibitors, confirmation, cell-based, NIH3T3 host, beta-gal parasite, luminescence, cherry-pick | shares compounds with T cruzi growth-1 | T. cruzi beta-gal in NIH3T3, GalScreen luminescence, 90 h | inhibition, % at 8.35 µM | actives 72% (n = 5,600);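 active = mean replicate inhibition above about 95% and at least 55% of replicates individually reaching it, limit read from the data; inconclusive = only one of the two criteria is met; inactive = neither criterion is met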
T cruzi growth-3: inhibitors of intracellular T. cruzi replication, confirmation, NIH3T3 host cells, beta-gal parasites, cherry-pick, set 2; shares compounds with T cruzi growth-1; inhibition, % at 2.09 µM; actives 21% (n = 5,600); AID 651740, 2012; T. cruzi beta-gal in NIH3T3, GalScreen luminescence, 90 h;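 active = mean inhibition above about 95%, with at least 55% of replicates also reaching it, limit read from the data; inconclusive = meets just one of the two conditions; inactive = meets neither condition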
3T3 cytotox: cytotoxicity in mouse NIH/3T3 fibroblasts, confirmation, cytotoxicity control for T. cruzi proliferation inhibitor project, cell-based, cherry-pick, single point; NIH/3T3 viability, CellTiter-Glo ATP luminescence, 90 h; actives 14% (n = 5,600); shares compounds with T cruzi growth-1; cytotoxicity (signal decrease), % at 8.35 µM;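 active = mean signal decrease across replicates above about 35% based on untreated-well scatter, with enough replicates individually passing, limit read from the data; inconclusive = no rule stated though some were filed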
NIH3T3 tox 2: NIH/3T3 fibroblast cytotoxicity, confirmation, cytotoxicity control, cell-based, cherry-pick, single point, set 2 | shares compounds with T cruzi growth-1 | NIH/3T3 viability, CellTiter-Glo ATP luminescence, 90 h | inhibition, % at 24.9 µM | actives 56% (n = 5,600) | AID 651744, 2012;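 active = mean loss of cell viability signal at or above a set limit, and enough replicates individually reaching it; inconclusive = meets only the mean limit or only the replicate share; inactive = meets neither condition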
Numbers stand for hits; . = inactive; ? = inconclusive; / = no result given. Hits are enriched below; roughly 5.8% of the tested compounds scored in any of these assays.

SMILES	Pf Dd2 inh	IDH1 R132H inh	T cruzi growth-1	GASC1 inh	T cruzi growth-2	T cruzi growth-3	3T3 cytotox	NIH3T3 tox 2
N#Cc1cccc(-c2ccc3c(c2)[C@H]2[C@H](CCN2C(=O)C2CCCCC2)[C@H](CO)N3)c1	.	/	.	.	/	/	/	/
C[C@H](O)C#Cc1ccc([C@H]2[C@@H](CO)N3CCCCN(C(=O)Nc4ccccc4)C[C@H]23)cc1	.	/	108.7	.	.	.	.	.
O=C(CN1CCOCC1)N1CCCCN2[C@H](CO)[C@H](c3ccc(C#Cc4ccccc4)cc3)[C@H]2C1	.	/	98.0	.	96.1	.	.	67.5
C[C@H]1CN([C@@H](C)CO)S(=O)(=O)c2ccc(C3=CCCCC3)cc2O[C@@H]1CN(C)C(=O)Cc1ccccc1	.	.	.	.	/	/	/	/
COCC(=O)N1CCCCN2[C@H](C1)[C@@H](c1ccc(-c3ccc(F)cc3)cc1)[C@@H]2CO	.	/	.	.	/	/	/	/
C[C@@H]1CN([C@H](C)CO)C(=O)c2cccc(NC(=O)Nc3ccc(C(F)(F)F)cc3)c2O[C@@H]1CN(C)CC1CC1	.	.	.	.	/	/	/	/
O=C(Cc1ccccc1)N1CC[C@@H]2[C@H]1c1cc(-c3ccccc3F)ccc1N[C@@H]2CO	.	/	113	.	.	.	.	53
C[C@@H]1CCCCO[C@@H](CN(C)Cc2ccc(C(F)(F)F)cc2)[C@@H](C)CN([C@@H](C)CO)C(=O)c2cc(NC(=O)Nc3cccc4ccccc34)ccc2O1	.	.	?	.	108	100	.	.
COc1cccc(S(=O)(=O)N(C)C[C@@H]2Oc3ncc(/C=C/c4ccccc4)cc3C(=O)N([C@H](C)CO)C[C@@H]2C)c1	.	.	106.4	.	104.7	.	?	77.1
C/C=C/c1ccc2c(c1)O[C@H](CN(C)Cc1ccccc1F)[C@H](C)CN([C@H](C)CO)S2(=O)=O	.	.	109.5	.	102.5	.	.	105.5
Cc1ccc(S(=O)(=O)N(C)C[C@@H]2OCCCC[C@@H](C)Oc3ccc(NC(=O)Nc4ccc(F)cc4)cc3C(=O)N([C@@H](C)CO)C[C@@H]2C)cc1	-85	.	107	.	111	105	.	47
CNC[C@H]1Oc2cc(C#Cc3ccc(OC)cc3)ccc2S(=O)(=O)N([C@H](C)CO)C[C@@H]1C	-85.7	.	109.3	.	98.2	?	38.6	105.3
OC[C@H]1[C@H](c2ccc(C#Cc3cccnc3)cc2)[C@H]2CN(Cc3ccccc3F)CCCCN21	.	/	110	.	107	.	.	103
C[C@H]1CN([C@@H](C)CO)S(=O)(=O)c2ccc(C3=CCCC3)cc2O[C@@H]1CN(C)Cc1cccnc1	.	.	103	.	105	104	55	63
COc1ccc(NC(=O)Nc2ccc3c(c2)C(=O)N([C@@H](C)CO)C[C@@H](C)[C@@H](CN(C)C(=O)CCC(F)(F)F)OCCCC[C@H](C)O3)cc1	.	/	.	.	/	/	/	/
C[C@H]1CN([C@@H](C)CO)C(=O)c2cc(-c3ccccc3)cnc2O[C@H]1CN(C)C(=O)Cc1ccccc1	.	.	.	.	/	/	/	/
c1cc(-c2ccc(C3[C@@H]4CN(Cc5nccs5)C[C@H]3N4)cc2)ccn1 (stereo partly specified)	.	/	/	.	/	/	/	/
Cc1cccc(-c2ccc([C@@H]3[C@@H](CO)N4C(=O)CN(C(=O)c5cccnc5)C[C@H]34)cc2)c1	.	/	/	.	/	/	/	/
OC[C@H]1[C@@H](c2ccc(C#Cc3cccnc3)cc2)[C@H]2CN(Cc3ccccc3F)CCCCN21	.	/	?	.	106	.	.	74
COc1cccc(CN2CCCCN3[C@H](C2)[C@@H](c2ccc(C#Cc4cccnc4)cc2)[C@@H]3CO)c1	.	/	117	.	.	102	.	104
O=S(=O)(c1ccccc1)N1CCCCN2[C@H](CO)[C@H](c3ccc(-c4ccccc4F)cc3)[C@@H]2C1	.	/	103	.	106	.	.	42
C[C@H]1CN([C@@H](C)CO)S(=O)(=O)c2ccc(C3=CCCCC3)cc2O[C@H]1CN(C)C(=O)Cc1ccncc1	.	/	98	.	99	.	37	36
COc1ccc(NC(=O)Nc2ccc3c(c2)[C@@H]2C[C@H](CC(=O)O)O[C@@H](CO)[C@@H]2O3)cc1	.	.	.	.	/	/	/	/
O=C(NC1CCC1)[C@H]1[C@H](CO)[C@H]2Cn3c(ccc(/C=C/c4ccccc4)c3=O)[C@H]2N1Cc1ccncc1	.	/	.	.	/	/	/	/
C[C@@H]1CN([C@@H](C)CO)C(=O)c2c(c3ccccc3n2C)-c2ccccc2CO[C@@H]1CN(C)S(=O)(=O)c1ccsc1	.	.	.	.	/	/	/	/
N#C[C@H]1[C@H](c2ccc(-c3cccc(F)c3)cc2)[C@@H](CO)N1S(=O)(=O)c1cccc(F)c1	.	/	98	.	105	.	41	104
Cc1noc(C)c1S(=O)(=O)Nc1ccc2c(c1)CC(=O)N([C@H](C)CO)C[C@H](C)[C@@H](CN(C)Cc1ccc(C(=O)Nc3ccccc3N)cc1)O2	.	.	/	.	/	/	/	/
O=C(C[C@H]1CC[C@H]2[C@@H](COC[C@H](O)CN2C(=O)C2CCOCC2)O1)NCc1ccncc1	.	/	.	.	/	/	/	/
CCC(=O)N1C[C@H](C)[C@@H](OC)CN(C)C(=O)c2ccc(NS(C)(=O)=O)cc2OC[C@@H]1C	/	.	.	.	/	/	/	/
CO[C@@H]1CN(C)C(=O)c2ccc(NC(=O)c3nc4ccccc4s3)cc2OC[C@@H](C)N(Cc2ccncc2)C[C@@H]1C	.	.	/	.	/	/	/	/
